Assay results reported in ChEMBL document CHEMBL1156906, “Synthesis and structure-activity relationship of botryllamides that block the ABCG2 multidrug transporter” (Bioorg Med Chem Lett, 2010).
pIC50: −log10 of the molar value.

biological target: T1, Broad substrate specificity ATP-binding cassette transporter ABCG2 (Homo sapiens, UniProt Q9UNQ0); test: Inhibition of ABCG2 expressed in human NCI-H460/MX20 cells assessed as accumulation of ABCG2 substrate pheophorbide-A; format: cell-based
T1 sequence (Q9UNQ0 whole entry): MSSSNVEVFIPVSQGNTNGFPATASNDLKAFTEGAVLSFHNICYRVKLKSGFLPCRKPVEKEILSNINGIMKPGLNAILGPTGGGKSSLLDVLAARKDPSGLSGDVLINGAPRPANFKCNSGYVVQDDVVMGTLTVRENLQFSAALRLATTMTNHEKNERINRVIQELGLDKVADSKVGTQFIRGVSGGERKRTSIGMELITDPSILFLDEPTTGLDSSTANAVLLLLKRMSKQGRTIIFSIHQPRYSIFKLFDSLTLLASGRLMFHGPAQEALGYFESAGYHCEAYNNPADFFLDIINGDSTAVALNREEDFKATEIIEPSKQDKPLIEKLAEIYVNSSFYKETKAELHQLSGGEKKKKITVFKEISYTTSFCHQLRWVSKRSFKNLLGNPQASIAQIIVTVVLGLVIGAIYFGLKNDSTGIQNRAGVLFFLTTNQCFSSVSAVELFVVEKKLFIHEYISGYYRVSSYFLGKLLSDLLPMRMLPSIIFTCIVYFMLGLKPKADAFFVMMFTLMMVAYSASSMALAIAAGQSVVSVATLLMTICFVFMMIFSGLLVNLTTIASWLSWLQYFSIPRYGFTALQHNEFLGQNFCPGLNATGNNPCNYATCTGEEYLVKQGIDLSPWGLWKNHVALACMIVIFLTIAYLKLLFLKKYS
Method in brief: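 Cell-based assay in cells overexpressing ABCG2, measuring intracellular accumulation of the fluorescent ABCG2 substrate pheophorbide-a. Medium removed and cells washed with PBS before reading intracellular fluorescence. […] IC50 reported ± SD.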

| Structure (SMILES) | pIC50 |
| --- | --- |
| COC(Cc1ccc(O)cc1)C(=O)N/C=C/c1ccc(O)cc1 (configuration not stated) | < 4.00 |
| CO/C(=C\c1cc(Br)c(O)c(Br)c1)C(=O)N/C=C/c1ccc(OC(C)=O)cc1 | 4.63 |
| CO/C(=C\c1ccc(O)cc1)C(=O)NCCc1ccc(O)cc1 | 4.60 |
| CO/C(=C\c1ccc(O)c(O)c1)C(=O)N/C=C/c1ccc(O)cc1 | 4.73 |
| CO/C(=C\c1ccccc1)C(=O)N/C=C/c1ccc(O)cc1 | 4.81 |
| CO/C(=C\c1ccc(O)cc1)C(=O)O | < 4.00 |
| CO/C(=C\c1ccc(OCc2ccccc2)cc1)C(=O)N/C=C/c1ccc(O)cc1 | < 4.00 |
| CO/C(=C\c1ccc(O)cc1)C(=O)NCC(O)c1ccc(O)cc1 (configuration not stated) | < 4.00 |
| O=C(/C=C/c1ccc(O)cc1)N/C=C/c1ccc(O)cc1 | < 4.00 |
| CO/C(=C\c1ccc(OC)cc1)C(=O)N/C=C/c1ccc(O)cc1 | 5.19 |
| COC(Cc1ccc(O)cc1)C(=O)NCCc1ccc(O)cc1 (configuration not stated) | < 4.00 |
| CO/C(=C\c1cc(Br)c(O)c(Br)c1)C(=O)N/C=C/c1ccc(O)cc1 | 4.95 |
